From ChEMBL document CHEMBL3632581, “Dimers of Melampomagnolide B Exhibit Potent Anticancer Activity against Hematological and Solid Tumor Cells” (J Med Chem, 2015)

Tests used:
[1] = Antileukemic activity against human AML01 cells after 24 hrs by annexin V/7-AAD staining-based flow cytometric analysis; type: functional, cell-based
Outline: (§1)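 Primary AML specimens from consenting donors, isolated by Ficoll-Paque gradient and sometimes cryopreserved. Cells were held 1 h in serum-free IMDM with 20% BIT 9500, LDL and β-mercaptoethanol before drug (DMSO stock diluted in PBS, ≤0.5% DMSO final). Exposure was 24 h over 0.5-10 μM. Annexin V/7-AAD double-negative cells, normalized to vehicle, gave the EC50. Run in triplicate.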

[2] = Antileukemic activity against human M9-ENL1 cells after 24 hrs by annexin V/7-AAD staining-based flow cytometric analysis; type: functional, cell-based
Outline: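 M9-ENL1 cells in alpha-MEM with 5% human plasma, 20% FBS, SCF, IL-3, IL-7 and FLT3. Drug came from a DMSO stock diluted in PBS (≤0.5% DMSO final), for 24 h over 0.5-10 μM. Cells negative for both annexin V and 7-AAD were taken as non-apoptotic and normalized to vehicle. EC50 read from dose-response curves, triplicate.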

[3] = Potency index, ratio of parthenolide EC50 to compound EC50 for human M9-ENL1 cells; type: functional
[4] = Antileukemic activity against human AML05 cells after 24 hrs by annexin V/7-AAD staining-based flow cytometric analysis; type: functional, cell-based; outline: as §1
[5] = Antileukemic activity against human AML02 cells after 24 hrs by annexin V/7-AAD staining-based flow cytometric analysis; type: functional, cell-based; outline: as §1
[6] = Cytotoxicity against hematopoietic progenitor cells isolated from human umbilical cord blood by annexin V staining-based flow cytometric analysis; type: cell-based
Outline: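 Cord-blood mononuclear cells from Ficoll-Paque were plated in serum-free medium, with drug from a DMSO stock (≤0.5% DMSO final). Cells were stained for CD34, CD45 and annexin V. The non-apoptotic fraction (annexin V-negative within the CD34+CD45dim compartment) was normalized to vehicle, and EC50 was fitted where possible. Triplicate.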

[7] = Antileukemic activity against human AML03 cells after 24 hrs by annexin V/7-AAD staining-based flow cytometric analysis; type: functional, cell-based; outline: as §1
[8] = Antileukemic activity against human AML04 cells after 24 hrs by annexin V/7-AAD staining-based flow cytometric analysis; type: functional, cell-based; outline: as §1

Row | SMILES | EC50 [1] | EC50 [2] | EC50 [4] | EC50 [5] | EC50 [7] | EC50 [8] | Ratio EC50 [3] | EC50 [6]
1 | C=C1C(=O)O[C@H]2[C@H]1CC/C(COC(=O)NCCCNC(=O)OC/C1=C/CC[C@@]3(C)O[C@H]3[C@H]3OC(=O)C(=C)[C@@H]3CC1)=C\CC[C@@]1(C)O[C@@H]21 | 2.6 µM | 1 µM | 3.7 µM | 2.3 µM | – | – | 2 | –
2 | C=C1C(=O)O[C@H]2[C@H]1CC/C(COC(=O)NCCCCCCCNC(=O)OC/C1=C/CC[C@@]3(C)O[C@H]3[C@H]3OC(=O)C(=C)[C@@H]3CC1)=C\CC[C@@]1(C)O[C@@H]21 | 1.7 µM | 1.1 µM | 2.4 µM | 1.3 µM | 5.7 µM | 3.6 µM | 2 | > 10 µM
3 | C=C1C(=O)O[C@H]2[C@H]1CC/C(COC(=O)NCCCCCCCCCCNC(=O)OC/C1=C/CC[C@@]3(C)O[C@H]3[C@H]3OC(=O)C(=C)[C@@H]3CC1)=C\CC[C@@]1(C)O[C@@H]21 | 2.3 µM | 2.9 µM | 3.3 µM | 2 µM | 2.9 µM | 4.2 µM | 2 | > 10 µM
4 | C=C1C(=O)O[C@H]2[C@H]1CC/C(COC(=O)OCCCCCOC(=O)OC/C1=C/CC[C@@]3(C)O[C@H]3[C@H]3OC(=O)C(=C)[C@@H]3CC1)=C\CC[C@@]1(C)O[C@@H]21 | – | 2.4 µM | 2.1 µM | 2.2 µM | 1.4 µM | – | 2 | –
5 | C=C1C(=O)O[C@H]2[C@H]1CC/C(COC(=O)OC/C1=C/CC[C@@]3(C)O[C@H]3[C@H]3OC(=O)C(=C)[C@@H]3CC1)=C\CC[C@@]1(C)O[C@@H]21 | 1.6 µM | 0.54 µM | – | – | – | – | 2 | –
6 | C=C1C(=O)O[C@@H]2C3O[C@]3(C)CC/C=C(\C)CC[C@@H]12 (some centres not stated) | 16 µM | 6 µM | 7 µM | 2.5 µM | 4.7 µM | 8 µM | – | –

More lines, main results first:

Row | EC50 [1] | EC50 [2] | EC50 [4] | EC50 [5] | EC50 [7] | EC50 [8] | SMILES | Ratio EC50 [3] | EC50 [6]
7 | 1.6 µM | 1.5 µM | 1.7 µM | 1.2 µM | 3.5 µM | 3.7 µM | C=C1C(=O)O[C@H]2[C@H]1CC/C(COC(=O)NCCCCCCNC(=O)OC/C1=C/CC[C@@]3(C)O[C@H]3[C@H]3OC(=O)C(=C)[C@@H]3CC1)=C\CC[C@@]1(C)O[C@@H]21 | 2 | > 10 µM
8 | 1.9 µM | 2 µM | 3.2 µM | 1.5 µM | 2.4 µM | 3.7 µM | C=C1C(=O)O[C@H]2[C@H]1CC/C(COC(=O)NCCCCCCCCCNC(=O)OC/C1=C/CC[C@@]3(C)O[C@H]3[C@H]3OC(=O)C(=C)[C@@H]3CC1)=C\CC[C@@]1(C)O[C@@H]21 | 2 | > 10 µM
9 | 0.93 µM | 1.2 µM | 2.7 µM | – | 0.86 µM | 2.7 µM | C=C1C(=O)O[C@H]2[C@H]1CC/C(COC(=O)OCCCCOC(=O)OC/C1=C/CC[C@@]3(C)O[C@H]3[C@H]3OC(=O)C(=C)[C@@H]3CC1)=C\CC[C@@]1(C)O[C@@H]21 | 2 | –
